The source of these data is ChEMBL document CHEMBL1154674, “Synthesis and evaluation of three 18F-labeled aminophenylbenzothiazoles as amyloid imaging agents” (J Med Chem, 2009).

Common to all, as to assay type: ADME, organism-based, Macaca mulatta
The nature of data set [1]: Drug level in normal rhesus monkey cerebellum assessed as standard uptake value at 96.3 MBq, iv after 125 mins by microPET. The conditions noted are these: in vivo. An outline of the steps:
(§1)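 One normal rhesus monkey, each tracer given iv via the vena saphena (81.2, 96.3 or 109.4 MBq), with 1 day between tracer injections. Dynamic brain μPET over 180 min used frames of 5 × 60 s, 5 × 120 s, 9 × 300 s and 12 × 600 s. Images were reconstructed by filtered back projection with a RAMP filter. Regional time-activity curves were expressed as SUV.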

Data set [2] is described as follows: Drug level in normal rhesus monkey thalamus assessed as standard uptake value at 96.3 MBq, iv after 2.5 mins by microPET. The note with it: in vivo.
Data set [3] in a line: Drug level in normal rhesus monkey thalamus assessed as standard uptake value at 96.3 MBq, iv after 32.5 mins by microPET. The note with it: in vivo.
A short description of data set [4]: Drug level in normal rhesus monkey white matter assessed as standard uptake value at 96.3 MBq, iv after 52.5 mins by microPET. The conditions noted are these: in vivo, 0.875 h.
Data set [5] in a line: Drug level in normal rhesus monkey thalamus assessed as standard uptake value at 96.3 MBq, iv after 22.5 mins by microPET. The conditions noted are these: in vivo, 0.375 h.
Data set [6] in a line: Drug level in normal rhesus monkey thalamus assessed as standard uptake value at 96.3 MBq, iv after 115 mins by microPET. The conditions noted are these: in vivo.
A short description of data set [7]: Drug level in normal rhesus monkey frontal cortex assessed as standard uptake value at 96.3 MBq, iv after 115 mins by microPET. The note with it: in vivo.
Data set [8] in a line: Drug level in normal rhesus monkey frontal cortex assessed as standard uptake value at 96.3 MBq, iv after 42.5 mins by microPET. The note with it: in vivo.
The nature of data set [9]: Drug level in normal rhesus monkey pons assessed as standard uptake value at 96.3 MBq, iv after 125 mins by microPET. The note with it: in vivo.
Data set [10] can be described thus: Drug level in normal rhesus monkey white matter assessed as standard uptake value at 81.2 MBq, iv after 47.5 mins by microPET. The conditions noted are these: in vivo.
The nature of data set [11]: Drug level in normal rhesus monkey white matter assessed as standard uptake value at 81.2 MBq, iv after 3.5 mins by microPET. The note with it: in vivo.
Data set [12] can be described thus: Drug level in normal rhesus monkey thalamus assessed as standard uptake value at 81.2 MBq, iv after 4.5 mins by microPET. The note with it: in vivo, 0.075 h.
The nature of data set [13]: Drug level in normal rhesus monkey parietal cortex assessed as standard uptake value at 81.2 MBq, iv after 155 mins by microPET. The conditions noted are these: in vivo.
Data set [14] in a line: Drug level in normal rhesus monkey cerebellum assessed as standard uptake value at 81.2 MBq, iv after 115 mins by microPET. The note with it: in vivo. An outline of the steps: as §1
Data set [15] can be described thus: Drug level in normal rhesus monkey frontal cortex assessed as standard uptake value at 81.2 MBq, iv after 1.5 mins by microPET. The note with it: in vivo, 0.025 h. An outline of the steps: (§2)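 Single normal rhesus monkey; each tracer given iv via the vena saphena, with 1 day between tracer injections. Dynamic μPET ran 180 min (5×60 s, 5×120 s, 9×300 s, 12×600 s). Images were reconstructed by filtered back projection with a RAMP filter. Regional time-activity curves were expressed as SUV.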

A short description of data set [16]: Drug level in normal rhesus monkey frontal cortex assessed as standard uptake value at 81.2 MBq, iv after 105 mins by microPET. The note with it: in vivo, 1.75 h. An outline of the steps:
as §2

Data set [17] is described as follows: Drug level in normal rhesus monkey white matter assessed as standard uptake value at 81.2 MBq, iv after 32.5 mins by microPET. The conditions noted are these: in vivo.
Data set [18] in a line: Drug level in normal rhesus monkey parietal cortex assessed as standard uptake value at 152.9 MBq, iv after 12 mins by microPET. The note with it: in vivo, 0.2 h.
A short description of data set [19]: Drug level in normal rhesus monkey pons assessed as standard uptake value at 152.9 MBq, iv after 3.5 mins by microPET. The conditions noted are these: in vivo.
A short description of data set [20]: Drug level in normal rhesus monkey thalamus assessed as standard uptake value at 152.9 MBq, iv after 17.5 mins by microPET. The note with it: in vivo.
A short description of data set [21]: Drug level in normal rhesus monkey pons assessed as standard uptake value at 152.9 MBq, iv after 4.5 mins by microPET. The note with it: in vivo, 0.075 h.
The nature of data set [22]: Drug level in normal rhesus monkey pons assessed as standard uptake value at 152.9 MBq, iv after 2.5 mins by microPET. The note with it: in vivo.
The nature of data set [23]: Drug level in normal rhesus monkey white matter assessed as standard uptake value at 152.9 MBq, iv after 37.5 mins by microPET. The conditions noted are these: in vivo, 0.625 h.
A short description of data set [24]: Drug level in normal rhesus monkey frontal cortex assessed as standard uptake value at 152.9 MBq, iv after 42.5 mins by microPET. The conditions noted are these: in vivo. An outline of the steps:
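Single normal rhesus monkey; tracer given iv via the vena saphena, 1 day apart from the other tracer injections. Dynamic μPET ran 90 min (5×60 s, 5×120 s, 9×300 s, 3×600 s). Images were reconstructed by filtered back projection with a RAMP filter. Regional time-activity curves were expressed as SUV.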

Data set [25] can be described thus: Drug level in normal rhesus monkey white matter assessed as standard uptake value at 152.9 MBq, iv after 0.5 mins by microPET. The conditions noted are these: in vivo.
Data set [26] is described as follows: Drug level in normal rhesus monkey white matter assessed as standard uptake value at 109.4 MBq, iv after 12.5 mins by microPET. The note with it: in vivo.
Data set [27] can be described thus: Drug level in normal rhesus monkey parietal cortex assessed as standard uptake value at 109.4 MBq, iv after 6.5 mins by microPET. The note with it: in vivo.
Data set [28] can be described thus: Drug level in normal rhesus monkey pons assessed as standard uptake value at 109.4 MBq, iv after 32.5 mins by microPET. The conditions noted are these: in vivo.
Data set [29] is described as follows: Drug level in normal rhesus monkey parietal cortex assessed as standard uptake value at 109.4 MBq, iv after 22.5 mins by microPET. The conditions noted are these: in vivo, 0.375 h.
Data set [30] in a line: Drug level in normal rhesus monkey pons assessed as standard uptake value at 109.4 MBq, iv after 123 mins by microPET. The note with it: in vivo, 2.05 h.
A short description of data set [31]: Drug level in normal rhesus monkey parietal cortex assessed as standard uptake value at 109.4 MBq, iv after 27.5 mins by microPET. The conditions noted are these: in vivo.
Data set [32] can be described thus: Drug level in normal rhesus monkey white matter assessed as standard uptake value at 109.4 MBq, iv after 111 mins by microPET. The conditions noted are these: in vivo.
A short description of data set [33]: Drug level in normal rhesus monkey frontal cortex assessed as standard uptake value at 109.4 MBq, iv after 6.5 mins by microPET. The note with it: in vivo.
Data set [34] can be described thus: Drug level in normal rhesus monkey thalamus assessed as standard uptake value at 109.4 MBq, iv after 12.5 mins by microPET. The note with it: in vivo.
The nature of data set [35]: Drug level in normal rhesus monkey parietal cortex assessed as standard uptake value at 109.4 MBq, iv after 15.5 mins by microPET. The conditions noted are these: in vivo.
A short description of data set [36]: Drug level in normal rhesus monkey frontal cortex assessed as standard uptake value at 109.4 MBq, iv after 117 mins by microPET. The note with it: in vivo, 1.95 h.
The nature of data set [37]: Drug level in normal rhesus monkey frontal cortex assessed as standard uptake value at 109.4 MBq, iv after 47.5 mins by microPET. The conditions noted are these: in vivo. An outline of the steps: as §1

As for `CN(C)c1ccc2nc(-c3ccc([18F])cc3)sc2c1`, the SUV in data set [1] worked out at 0.9; in data set [2] it was 1.52; in data set [3] it was 2.33; in [4] it was 1.4; in data set [5], 2.35; in data set [6], 2.14. In addition, the SUV in data set [7] worked out at 1.66; in [8] it was 1.96; in data set [9] it was 1.88.

Consider `CNc1ccc2nc(-c3ccc([18F])cc3)sc2c1`, for which the SUV in data set [10] came to 3.674; in [11], 3.019; in data set [12] it was 4.054; in data set [13] it was 2.662; in data set [14], 1.715; in [15], 3.245. Also, the SUV in data set [16] is recorded as 4.68; in data set [17], 3.799.

On to `[11CH3]Nc1ccc(-c2nc3ccc(O)cc3s2)cc1` [PITTSBURGH COMPOUND B], for which the SUV in [18] stood at 2.062; in data set [19], 1.502; in data set [20], 2.159; in data set [21] it was 2.008; in data set [22], 1.05; in [23], 1.095. Further, the SUV in [24] stood at 0.84; in [25], 0.038.

For the compound `Nc1ccc2nc(-c3ccc([18F])cc3)sc2c1`, the SUV in data set [26] stood at 3.01; in data set [27], 5.31; in data set [28] it was 4.74; in data set [29] it was 4.93; in data set [30], 4.99; in data set [31], 4.84. Also, the SUV in data set [32] was found to be 3.82; in data set [33] it was 5.35; in data set [34], 5.39; in data set [35] it was 5.1; in data set [36] it was 4.28; in [37], 4.76.
